Active and inactive are the calls of the source.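 How the source made its calls: active means cell kill with TRAIL plus compound beats the two separate kills summed, at every dose, and climbs with dose; inactive means the rest.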
System: 184B5 cells, TRAIL potentiation, ATPlite cytotoxicity, 24 h
Assay: normal mammary cell killing with TRAIL – 184B5 normal mammary epithelial cells, counter-screen for TRAIL sensitizer project, confirmation (AID 1745)
Conditions: stronger effect = higher value
How it was run: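 System: Normal (non-cancer) 184B5 cells. Also added: TRAIL at 1000 ng/mL final. Doses: compound at final concentrations from 1.25 to 5 µM. Times: compound 4 h then TRAIL 24 h, 37 °C. Signal: ATPLite luminescence.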

[1] = compound alone cytotoxicity, at 5 µM
[2] = compound plus TRAIL, at 1.25 µM

Compound	cytotoxicity with TRAIL (at 5 µM)	cytotoxicity [1]	cytotoxicity (compound alone, at 1.25 µM)	cytotoxicity (compound alone, at 2.5 µM)	cytotoxicity with TRAIL [2]	cytotoxicity with TRAIL (compound plus TRAIL, at 2.5 µM)
CSc1nc(-c2ccccc2)nc(C(Cl)Cl)n1	32% (inactive)	22%	19%	22%	28%	28%
CCSc1nc(-c2ccccc2)nc(C(Cl)Cl)n1	25% (inactive)	11%	10%	11%	21%	22%
CSc1nc(-c2ccc(C)cc2)nc(C(Cl)Cl)n1	41% (inactive)	9%	2%	6%	35%	39%
